In ChEMBL document CHEMBL1153250, “Discovery and SAR of novel, potent and selective hexahydrobenzonaphthyridinone inhibitors of poly(ADP-ribose)polymerase-1 (PARP-1)” (Bioorg Med Chem Lett, 2010):
Activity calls are given as the source filed them. The calls are words filed in the database; no cut-off is given here.

How the values were obtained:
[1] = target: T1, Poly [ADP-ribose] polymerase 1 (Homo sapiens, UniProt P09874); experiment: Inhibition of PARP1 in human HeLa cells assessed as inhibition of hydrogen peroxide-induced poly(ADP-ribosyl)ation; assay type: cell-based
T1 sequence (P09874 whole entry): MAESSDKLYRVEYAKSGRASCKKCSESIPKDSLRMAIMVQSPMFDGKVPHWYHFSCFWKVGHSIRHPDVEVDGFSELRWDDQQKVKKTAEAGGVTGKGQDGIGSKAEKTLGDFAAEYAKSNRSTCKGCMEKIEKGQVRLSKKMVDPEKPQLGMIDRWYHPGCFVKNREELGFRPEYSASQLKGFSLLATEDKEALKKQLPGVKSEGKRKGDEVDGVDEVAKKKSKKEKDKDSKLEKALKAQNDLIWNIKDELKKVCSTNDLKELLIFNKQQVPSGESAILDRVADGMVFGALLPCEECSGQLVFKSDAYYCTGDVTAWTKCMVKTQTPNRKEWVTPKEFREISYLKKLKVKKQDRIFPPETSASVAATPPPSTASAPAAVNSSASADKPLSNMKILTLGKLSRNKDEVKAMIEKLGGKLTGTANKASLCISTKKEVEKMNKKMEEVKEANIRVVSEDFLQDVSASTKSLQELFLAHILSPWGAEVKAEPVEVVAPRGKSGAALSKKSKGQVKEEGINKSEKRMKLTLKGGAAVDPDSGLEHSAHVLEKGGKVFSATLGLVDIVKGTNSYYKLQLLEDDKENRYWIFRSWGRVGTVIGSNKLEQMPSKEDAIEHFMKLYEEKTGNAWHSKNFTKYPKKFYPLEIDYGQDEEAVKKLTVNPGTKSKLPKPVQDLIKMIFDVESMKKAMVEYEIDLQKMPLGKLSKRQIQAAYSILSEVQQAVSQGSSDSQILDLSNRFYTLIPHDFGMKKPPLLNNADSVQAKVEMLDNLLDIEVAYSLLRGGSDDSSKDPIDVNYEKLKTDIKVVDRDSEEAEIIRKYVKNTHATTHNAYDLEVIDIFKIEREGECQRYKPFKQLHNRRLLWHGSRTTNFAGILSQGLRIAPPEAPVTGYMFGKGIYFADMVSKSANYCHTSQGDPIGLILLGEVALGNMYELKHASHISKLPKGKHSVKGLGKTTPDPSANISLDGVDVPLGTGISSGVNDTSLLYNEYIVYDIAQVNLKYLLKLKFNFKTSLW

[2] = target: T1, Poly [ADP-ribose] polymerase 1; experiment: Inhibition of human PARP1 by scintillation proximity assay
[3] = Inhibition of Tankyrase at 1 uM
[4] = target: T2, Poly [ADP-ribose] polymerase tankyrase-1 (Homo sapiens, UniProt O95271); experiment: Inhibition of Tankyrase 1
T2 sequence (O95271 whole entry): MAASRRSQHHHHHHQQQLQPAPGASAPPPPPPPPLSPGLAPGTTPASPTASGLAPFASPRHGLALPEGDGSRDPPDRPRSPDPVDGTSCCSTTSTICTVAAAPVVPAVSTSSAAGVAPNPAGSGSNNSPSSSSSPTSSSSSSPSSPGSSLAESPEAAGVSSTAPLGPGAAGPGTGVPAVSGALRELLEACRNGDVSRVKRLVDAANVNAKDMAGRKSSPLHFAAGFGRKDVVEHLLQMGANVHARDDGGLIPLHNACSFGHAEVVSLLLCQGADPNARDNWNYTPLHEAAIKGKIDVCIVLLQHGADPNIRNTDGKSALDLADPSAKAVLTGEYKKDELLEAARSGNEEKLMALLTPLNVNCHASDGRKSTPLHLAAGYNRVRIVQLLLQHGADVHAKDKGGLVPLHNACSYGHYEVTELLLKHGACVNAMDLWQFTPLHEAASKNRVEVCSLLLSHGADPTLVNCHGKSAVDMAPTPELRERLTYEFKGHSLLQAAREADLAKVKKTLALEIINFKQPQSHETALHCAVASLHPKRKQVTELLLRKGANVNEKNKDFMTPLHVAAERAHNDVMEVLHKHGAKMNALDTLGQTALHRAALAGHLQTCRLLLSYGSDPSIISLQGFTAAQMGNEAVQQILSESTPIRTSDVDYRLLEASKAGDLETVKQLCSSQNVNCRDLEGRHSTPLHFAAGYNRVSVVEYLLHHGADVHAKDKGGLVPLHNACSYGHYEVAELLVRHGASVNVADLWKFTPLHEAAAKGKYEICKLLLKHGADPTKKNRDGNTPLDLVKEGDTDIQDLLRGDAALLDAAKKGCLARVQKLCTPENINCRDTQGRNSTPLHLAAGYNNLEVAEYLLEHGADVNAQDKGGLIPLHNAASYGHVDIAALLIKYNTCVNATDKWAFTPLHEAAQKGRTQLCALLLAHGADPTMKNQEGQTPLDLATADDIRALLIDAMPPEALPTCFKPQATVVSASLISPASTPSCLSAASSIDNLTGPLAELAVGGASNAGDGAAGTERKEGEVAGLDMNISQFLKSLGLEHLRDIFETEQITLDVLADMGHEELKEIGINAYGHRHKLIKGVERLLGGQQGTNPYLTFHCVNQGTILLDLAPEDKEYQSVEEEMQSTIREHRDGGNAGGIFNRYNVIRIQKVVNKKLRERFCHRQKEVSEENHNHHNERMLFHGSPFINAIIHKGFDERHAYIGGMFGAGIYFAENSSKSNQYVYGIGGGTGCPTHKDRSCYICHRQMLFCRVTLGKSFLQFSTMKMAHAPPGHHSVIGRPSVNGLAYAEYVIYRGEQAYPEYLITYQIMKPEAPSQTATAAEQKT

[5] = target: T3, Poly [ADP-ribose] polymerase 2 (Homo sapiens, UniProt Q9UGN5); experiment: Inhibition of PARP2
T3 sequence (Q9UGN5 whole entry): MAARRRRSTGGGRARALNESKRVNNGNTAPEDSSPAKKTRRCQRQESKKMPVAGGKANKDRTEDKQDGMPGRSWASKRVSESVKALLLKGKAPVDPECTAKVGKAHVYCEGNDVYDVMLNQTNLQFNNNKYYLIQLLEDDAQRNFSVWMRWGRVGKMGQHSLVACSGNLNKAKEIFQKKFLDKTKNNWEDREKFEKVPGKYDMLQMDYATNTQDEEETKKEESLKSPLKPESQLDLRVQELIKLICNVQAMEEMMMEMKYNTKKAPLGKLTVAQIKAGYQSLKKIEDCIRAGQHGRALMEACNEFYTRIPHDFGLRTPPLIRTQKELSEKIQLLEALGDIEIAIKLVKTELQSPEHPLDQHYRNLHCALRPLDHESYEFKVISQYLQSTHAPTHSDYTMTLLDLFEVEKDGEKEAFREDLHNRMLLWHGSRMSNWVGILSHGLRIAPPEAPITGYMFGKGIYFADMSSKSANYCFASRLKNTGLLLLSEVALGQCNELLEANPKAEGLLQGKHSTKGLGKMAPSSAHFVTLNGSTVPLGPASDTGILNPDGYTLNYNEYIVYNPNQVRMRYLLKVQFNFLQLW

[6] = target: T4, Protein mono-ADP-ribosyltransferase PARP3 (Homo sapiens, UniProt Q9Y6F1); experiment: Inhibition of PARP3
T4 sequence (Q9Y6F1 whole entry): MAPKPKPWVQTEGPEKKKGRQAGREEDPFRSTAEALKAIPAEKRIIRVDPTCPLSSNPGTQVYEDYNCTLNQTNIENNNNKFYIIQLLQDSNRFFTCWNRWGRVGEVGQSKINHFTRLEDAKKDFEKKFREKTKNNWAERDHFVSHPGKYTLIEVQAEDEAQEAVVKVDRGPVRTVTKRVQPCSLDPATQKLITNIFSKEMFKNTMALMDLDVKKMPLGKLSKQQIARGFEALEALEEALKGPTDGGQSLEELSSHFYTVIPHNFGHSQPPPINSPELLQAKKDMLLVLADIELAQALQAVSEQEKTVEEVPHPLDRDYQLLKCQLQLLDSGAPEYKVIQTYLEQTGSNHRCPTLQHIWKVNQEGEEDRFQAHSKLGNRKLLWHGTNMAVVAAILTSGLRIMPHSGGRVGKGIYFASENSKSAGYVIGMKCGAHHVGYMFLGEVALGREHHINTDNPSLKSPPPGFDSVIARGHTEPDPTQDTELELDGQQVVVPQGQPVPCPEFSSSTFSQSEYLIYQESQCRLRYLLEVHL

[7] = Intrinsic clearance in rat liver microsomes; assay type: ADME, Microsome
[8] = tested on: Rattus norvegicus; experiment: Volume of distribution in rat at 3 mg/kg, iv and po; assay type: ADME, organism-based; design: dose 3 mg/kg, route oral; conditions: in vivo
How it was run: (§1)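 Rats received the compound both intravenously and orally, each at 3 mg/kg. Reported PK parameters are half-life (h), volume of distribution (L/kg), clearance (ml/min/kg), oral bioavailability (%F) and oral AUC (μM h).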

[9] = target: Voltage-gated inwardly rectifying potassium channel KCNH2 (Homo sapiens, UniProt Q12809); experiment: Binding affinity to potassium channel IKr at 10 uM
Voltage-gated inwardly rectifying potassium channel KCNH2, sequence (Q12809 whole entry): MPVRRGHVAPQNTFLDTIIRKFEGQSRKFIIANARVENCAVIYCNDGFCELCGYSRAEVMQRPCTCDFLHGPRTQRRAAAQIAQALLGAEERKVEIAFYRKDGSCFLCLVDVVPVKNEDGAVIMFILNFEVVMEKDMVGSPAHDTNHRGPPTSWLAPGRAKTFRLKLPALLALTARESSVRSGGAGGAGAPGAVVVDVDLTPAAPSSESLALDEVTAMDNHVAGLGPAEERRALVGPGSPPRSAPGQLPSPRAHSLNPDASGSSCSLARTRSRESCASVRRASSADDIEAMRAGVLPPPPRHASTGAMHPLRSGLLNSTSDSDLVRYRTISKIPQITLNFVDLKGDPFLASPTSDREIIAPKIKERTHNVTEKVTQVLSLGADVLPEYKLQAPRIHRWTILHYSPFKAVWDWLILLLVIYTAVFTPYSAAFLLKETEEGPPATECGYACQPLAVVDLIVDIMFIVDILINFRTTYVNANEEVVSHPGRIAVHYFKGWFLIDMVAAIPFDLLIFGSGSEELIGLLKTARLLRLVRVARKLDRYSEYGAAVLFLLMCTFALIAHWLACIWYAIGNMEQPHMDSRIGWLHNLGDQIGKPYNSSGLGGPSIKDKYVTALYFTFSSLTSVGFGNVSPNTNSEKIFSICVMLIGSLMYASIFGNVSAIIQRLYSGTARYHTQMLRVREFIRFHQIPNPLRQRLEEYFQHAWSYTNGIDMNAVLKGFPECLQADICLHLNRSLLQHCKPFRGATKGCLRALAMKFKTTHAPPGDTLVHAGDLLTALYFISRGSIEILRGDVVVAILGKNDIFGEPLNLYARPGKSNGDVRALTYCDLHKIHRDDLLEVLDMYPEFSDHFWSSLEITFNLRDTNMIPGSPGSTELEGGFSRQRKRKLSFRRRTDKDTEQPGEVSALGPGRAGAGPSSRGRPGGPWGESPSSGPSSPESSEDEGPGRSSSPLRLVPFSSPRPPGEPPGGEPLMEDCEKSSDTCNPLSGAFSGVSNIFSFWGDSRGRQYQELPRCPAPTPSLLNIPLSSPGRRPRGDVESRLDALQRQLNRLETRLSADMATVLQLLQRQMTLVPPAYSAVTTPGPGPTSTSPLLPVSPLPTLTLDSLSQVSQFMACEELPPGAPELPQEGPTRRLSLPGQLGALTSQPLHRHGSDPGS

[10] = target: Protein mono-ADP-ribosyltransferase PARP4 (Homo sapiens, UniProt Q9UKK3); experiment: Inhibition of VPARP
Protein mono-ADP-ribosyltransferase PARP4, sequence (Q9UKK3 whole entry): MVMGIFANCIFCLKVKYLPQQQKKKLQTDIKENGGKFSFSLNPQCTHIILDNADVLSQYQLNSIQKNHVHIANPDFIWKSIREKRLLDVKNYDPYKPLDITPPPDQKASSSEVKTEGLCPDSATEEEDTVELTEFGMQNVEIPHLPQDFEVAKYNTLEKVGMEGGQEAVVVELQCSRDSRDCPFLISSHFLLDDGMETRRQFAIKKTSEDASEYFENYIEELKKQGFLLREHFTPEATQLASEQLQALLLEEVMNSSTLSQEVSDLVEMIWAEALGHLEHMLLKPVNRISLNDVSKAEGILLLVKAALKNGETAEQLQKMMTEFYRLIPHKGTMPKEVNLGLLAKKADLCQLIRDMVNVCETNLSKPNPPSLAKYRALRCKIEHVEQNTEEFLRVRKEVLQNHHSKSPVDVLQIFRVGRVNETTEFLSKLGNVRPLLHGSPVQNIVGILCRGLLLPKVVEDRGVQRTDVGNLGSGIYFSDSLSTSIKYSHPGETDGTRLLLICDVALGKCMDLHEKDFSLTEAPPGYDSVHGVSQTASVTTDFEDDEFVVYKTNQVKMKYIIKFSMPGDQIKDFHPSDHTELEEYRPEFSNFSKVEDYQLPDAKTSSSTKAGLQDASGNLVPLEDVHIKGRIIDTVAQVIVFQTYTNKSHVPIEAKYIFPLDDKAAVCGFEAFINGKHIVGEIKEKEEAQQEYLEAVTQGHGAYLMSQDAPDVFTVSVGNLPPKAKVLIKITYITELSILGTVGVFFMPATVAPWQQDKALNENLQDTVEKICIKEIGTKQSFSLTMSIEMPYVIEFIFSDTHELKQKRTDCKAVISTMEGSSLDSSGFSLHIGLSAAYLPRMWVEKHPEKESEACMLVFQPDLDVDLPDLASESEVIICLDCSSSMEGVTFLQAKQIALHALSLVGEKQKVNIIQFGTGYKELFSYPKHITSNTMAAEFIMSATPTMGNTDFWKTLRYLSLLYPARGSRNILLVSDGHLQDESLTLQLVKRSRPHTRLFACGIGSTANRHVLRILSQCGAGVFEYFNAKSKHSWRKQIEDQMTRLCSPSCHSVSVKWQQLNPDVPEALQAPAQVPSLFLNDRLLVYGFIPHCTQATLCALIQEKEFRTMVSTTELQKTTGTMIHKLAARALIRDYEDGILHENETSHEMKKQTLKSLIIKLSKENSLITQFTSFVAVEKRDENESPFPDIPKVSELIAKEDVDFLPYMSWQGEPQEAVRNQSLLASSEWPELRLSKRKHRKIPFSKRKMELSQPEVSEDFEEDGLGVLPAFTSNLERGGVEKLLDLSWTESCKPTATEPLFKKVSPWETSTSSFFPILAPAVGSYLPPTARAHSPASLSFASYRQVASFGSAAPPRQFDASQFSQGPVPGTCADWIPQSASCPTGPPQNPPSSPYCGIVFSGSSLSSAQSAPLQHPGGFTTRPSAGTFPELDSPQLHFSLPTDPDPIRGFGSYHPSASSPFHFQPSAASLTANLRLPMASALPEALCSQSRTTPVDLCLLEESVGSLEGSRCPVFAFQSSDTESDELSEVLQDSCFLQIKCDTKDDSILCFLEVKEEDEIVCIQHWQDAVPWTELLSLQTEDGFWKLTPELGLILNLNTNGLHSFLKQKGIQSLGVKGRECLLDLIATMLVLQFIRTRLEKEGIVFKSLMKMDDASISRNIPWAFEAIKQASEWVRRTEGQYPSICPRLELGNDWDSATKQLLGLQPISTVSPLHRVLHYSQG

[11] = Half life in rat at 3 mg/kg, iv and po; assay type: ADME, organism-based; design: dose 3 mg/kg, route oral; conditions: in vivo; how it was run: as §1
[12] = Inhibition of Cytochrome P450 at 10 uM; assay type: ADME
[13] = target: T1, Poly [ADP-ribose] polymerase 1; experiment: Inhibition of human PARP1 at 1 uM by scintillation proximity assay
[14] = target: T3, Poly [ADP-ribose] polymerase 2; experiment: Inhibition of PARP2 at 1 uM

Structure (SMILES)	EC50 [1] [µM]	IC50 [2] [µM]	further results
Cn1cc(CCC(=O)N2CCc3cccc4c3C2CNC4=O)cn1 (stereo not given)	0.42	0.014	–
O=C1NCC2c3c(cccc31)CCN2C(=O)Cc1ccccc1Cl (stereo not given)	0.9	0.016	–
O=C1NCC2c3c(cccc31)CCN2C(=O)c1ccccc1 (stereo not given)	0.84	0.004	–
O=C1NCC2c3c(cccc31)CCN2C(=O)CCn1cnc2ccccc21 (stereo not given)	1.6	0.001	–
O=C1NCC2c3c(cccc31)CCN2C(=O)c1cccc(C(=O)N2CCCNCC2)c1 (stereo not given)	–	0.05	–
Cc1csc(CC(=O)N2CCc3cccc4c3C2CNC4=O)n1 (stereo not given)	2.9	0.006	–
O=C1NCC2c3c(cccc31)CCN2C(=O)Cc1ccccn1 (stereo not given)	0.23	0.013	–
O=C1NCC2c3c(cccc31)CCN2C(=O)c1cccc(Cl)c1 (stereo not given)	–	0.037	–
O=C1NCC2c3c(cccc31)CCN2C(=O)Oc1ccccc1 (stereo not given)	1.4	0.009	–
COc1ccc(CC(=O)N2CCc3cccc4c3C2CNC4=O)cc1 (stereo not given)	0.16	0.006	–
CC(=O)N1CCC[C@H]1C(=O)N1CCc2cccc3c2C1CNC3=O (stereo not given in full)	2.8	0.014	–
O=C1NCC2c3c(cccc31)CCN2S(=O)(=O)Cc1ccccc1 (stereo not given)	2.7	0.083	–
O=C1NCC2c3c(cccc31)CCN2C(=O)c1ccc(Cl)cc1 (stereo not given)	0.26	0.007	–
CN1CCN(CC(=O)N2CCc3cccc4c3C2CNC4=O)CC1 (stereo not given)	3.5	0.097	–
O=C1NCC2c3c(cccc31)CCN2C(=O)CN1CCN(c2ccccc2)CC1 (stereo not given)	0.44	0.011	–
O=C1NCC2c3c(cccc31)CCN2C(=O)C1CCCC1 (stereo not given)	0.55	0.011	–
O=C(O)CCCC(=O)N1CCc2cccc3c2C1CNC3=O (stereo not given)	5	0.015	–
O=C1NCC2c3c(cccc31)CCN2C(=O)C1CCNC1 (stereo not given)	3.2	0.001	–
O=C1NCC2NCCc3cccc1c32 (stereo not given)	–	0.14	inhibition [3]: 11%
O=C1NCC2c3c(cccc31)CCN2C(=O)NCc1ccccc1 (stereo not given)	0.69	0.012	–
N#Cc1ccc(CC(=O)N2CCc3cccc4c3C2CNC4=O)cc1 (stereo not given)	0.2	0.009	–
CN(C)C(=O)CCC(=O)N1CCc2cccc3c2C1CNC3=O (stereo not given)	2.8	0.009	–
O=C1NCC2c3c(cccc31)CCN2C(=O)CN1CCC(c2ccccc2)CC1 (stereo not given)	0.41	0.0005	–

Structure (SMILES)	EC50 [1] [µM]	IC50 [2] [µM]	further results
O=C1NCC2c3c(cccc31)CCN2C(=O)Cc1ccc(Cl)cc1 (stereo not given)	0.65	0.005	–
O=C1NCC2c3c(cccc31)CCN2C(=O)Cc1ccc(OCc2ccccc2)cc1 (stereo not given)	0.58	0.016	–
O=C1NCC2c3c(cccc31)CCN2C(=O)Cc1ccncc1 (stereo not given)	4.6	0.01	–
O=C1NCC2c3c(cccc31)CCN2C(=O)CCc1cnccn1 (stereo not given)	0.33	0.006	IC50 [4]: 2 µM; IC50 [5]: 0.001 µM; IC50 [6]: 0.07 µM; microsomal CLint [7]: 24 µL/min/mg; Vd [8]: 2 L/kg; Activity [9]: Not Active; IC50 [10]: 0.66 µM; half-life [11]: 1.2 h; Activity [12]: Not Active
O=C1CC2NCCc3cccc(c32)N1 (stereo not given)	–	–	inhibition [13]: inactive; inhibition [14]: inactive
COc1ccccc1CC(=O)N1CCc2cccc3c2C1CNC3=O (stereo not given)	1.7	0.027	–
O=C1NCC2c3c(cccc31)CCN2C(=O)c1ccc(C(=O)N2CCCNCC2)cc1 (stereo not given)	–	0.13	–
O=C1NCC2c3c(cccc31)CCN2C(=O)Cc1ccccc1 (stereo not given)	0.23	0.008	–
CCN(CC)Cc1ccc(C(=O)N2CCc3cccc4c3C2CNC4=O)cc1 (stereo not given)	0.31	0.013	–
O=C1NCC2c3c(cccc31)CCN2C(=O)Cc1ccc(Br)cc1 (stereo not given)	0.2	0.007	–
O=C1NCC2c3c(cccc31)CCN2C(=O)[C@@H]1CCCN1 (stereo not given in full)	0.18	0.004	–
O=C1NCC2c3c(cccc31)CCN2C(=O)CN1CCCCC1 (stereo not given)	0.28	0.006	microsomal CLint [7]: 18 µL/min/mg
Nc1cccc2c1CCNC2=O	–	0.0005	–
COc1cccc(CC(=O)N2CCc3cccc4c3C2CNC4=O)c1 (stereo not given)	1.2	0.005	–
Cc1c(CC(=O)N2CCc3cccc4c3C2CNC4=O)sc2ccccc12 (stereo not given)	1.3	0.013	–
O=C1NCC2c3c(cccc31)CCN2C(=O)Cc1cccc(Cl)c1 (stereo not given)	1.1	0.005	–
O=C1NCC2c3c(cccc31)CCN2C(=O)Nc1ccccc1 (stereo not given)	1.1	0.011	–
O=C1NCC2c3c(cccc31)CCN2C(=O)c1ccccc1Cl (stereo not given)	–	0.035	–
O=C1NCC2c3c(cccc31)CCN2C(=O)C1CNC1 (stereo not given)	0.66	0.001	–
O=C1NCC2c3c(cccc31)CCN2C(=O)CCc1ccccc1 (stereo not given)	0.35	0.004	–
O=C1NCC2c3c(cccc31)CCN2Cc1ccccc1 (stereo not given)	5.2	0.19	–
O=C1NCC2c3c(cccc31)CCN2C(=O)OCc1ccccc1 (stereo not given)	0.13	0.014	–
